Experimental data as given in ChEMBL document CHEMBL1156806, “Novel synthesis and structural characterization of a high-affinity paramagnetic kinase probe for the identification of non-ATP site binders by nuclear magnetic resonance” (J Med Chem, 2010).
The source made the active and inactive calls. No cut-off for these calls is given here.

Assays:
[1] = target: T1, Proto-oncogene tyrosine-protein kinase Src (Homo sapiens, UniProt P12931); assay: Inhibition of staurosporine binding to ATP binding site of human SRC by saturation transfer difference spectra
T1 sequence (P12931 2-536 limits assumed): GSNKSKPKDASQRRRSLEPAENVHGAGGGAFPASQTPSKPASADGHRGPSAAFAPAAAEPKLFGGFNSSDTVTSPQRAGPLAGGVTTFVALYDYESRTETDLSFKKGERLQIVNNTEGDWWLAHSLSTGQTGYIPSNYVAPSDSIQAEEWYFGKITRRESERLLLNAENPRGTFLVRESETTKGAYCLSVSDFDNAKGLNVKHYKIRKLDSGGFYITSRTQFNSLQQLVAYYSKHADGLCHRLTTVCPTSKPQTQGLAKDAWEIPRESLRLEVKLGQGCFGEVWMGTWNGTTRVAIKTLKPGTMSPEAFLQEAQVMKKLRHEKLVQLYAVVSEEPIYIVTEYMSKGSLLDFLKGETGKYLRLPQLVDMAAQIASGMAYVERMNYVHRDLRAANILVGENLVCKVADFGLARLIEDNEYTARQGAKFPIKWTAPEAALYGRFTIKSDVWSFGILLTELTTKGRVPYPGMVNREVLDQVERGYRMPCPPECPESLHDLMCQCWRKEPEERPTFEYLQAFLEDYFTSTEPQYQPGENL
Summary of the method: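 Human Src kinase domain (T250-L536, Sf21 insect-cell expressed, His6-tagged, Ni-NTA then gel filtration). NMR buffer 20 mM HEPES (pH 7.5), 200 mM NaCl, 5 mM MgCl2, 2 mM DTT, 2% DMSO/98% D2O; 25 °C, 600 MHz. Saturation at 0.78 ppm for 3 s (60 × 50 ms G4 pulses). STD % is STD over 1D reference intensity.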

[2] = target: Tyrosine-protein kinase Lck (Homo sapiens) (UniProt P06239); assay: Inhibition of AMP-PNP binding to ATP binding site of LCK by saturation transfer difference spectra
Chain of Tyrosine-protein kinase Lck (Homo sapiens) (P06239 2-509 limits assumed): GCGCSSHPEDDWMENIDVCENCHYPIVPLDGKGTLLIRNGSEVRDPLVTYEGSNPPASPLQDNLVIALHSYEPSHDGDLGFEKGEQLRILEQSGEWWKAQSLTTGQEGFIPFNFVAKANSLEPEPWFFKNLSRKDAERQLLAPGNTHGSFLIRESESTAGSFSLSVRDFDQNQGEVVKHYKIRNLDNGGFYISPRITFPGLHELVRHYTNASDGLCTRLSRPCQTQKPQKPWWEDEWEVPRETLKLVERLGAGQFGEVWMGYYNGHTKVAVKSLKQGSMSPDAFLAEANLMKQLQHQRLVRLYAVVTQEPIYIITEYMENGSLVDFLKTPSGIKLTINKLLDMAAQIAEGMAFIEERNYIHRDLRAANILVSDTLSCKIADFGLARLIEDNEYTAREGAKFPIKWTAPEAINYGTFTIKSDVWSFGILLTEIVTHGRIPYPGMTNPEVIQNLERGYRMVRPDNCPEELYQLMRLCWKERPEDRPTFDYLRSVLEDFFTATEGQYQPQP
Summary of the method: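 Lck kinase domain in 25 mM HEPES (pH 7.5), 200 mM NaCl, 10 mM MgCl2, 1 mM DTT, 5% DMSO/95% D2O; 25 °C, 600 MHz. Ligand is in large excess over protein. Protein saturated at 0.78 ppm for 3 s with 60 G4 Gaussian cascade pulses of 50 ms, 1 ms apart. STD % is peak intensity in STD spectrum over 1D 1H reference.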

[3] = target: T1, Proto-oncogene tyrosine-protein kinase Src; assay: Inhibition of src kinase
Summary of the method: (§1)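 Commercial recombinant kinases with kinase-optimised fluorescent peptide substrate at 1.5 μM and ATP at each kinase's measured Km; enzyme below 50 nM final. 11-point titration in DMSO, […] to 5 nM final. Room temperature, 1-2 h, to 20-30% substrate phosphorylation. EDTA stop, then substrate/product electrophoretic separation. IC50 from a Hill-equation fit of percent inhibition.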

[4] = target: T1, Proto-oncogene tyrosine-protein kinase Src; assay: Inhibition of src kinase by functional activity assay of the Src kinase domain
[5] = target: T1, Proto-oncogene tyrosine-protein kinase Src; assay: Inhibition of AMP-PNP binding to ATP binding site of human SRC by saturation transfer difference spectra
[6] = target: Tyrosine-protein kinase Lck (Homo sapiens) (UniProt P06239); assay: Binding affinity to LCK assessed as reduction of compound relaxation intensity ratio at 100 uM by NMR method
Summary of the method: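 Lck kinase domain in 25 mM HEPES (pH 7.5), 200 mM NaCl, 10 mM MgCl2, 1 mM DTT, 5% DMSO/95% D2O; 25 °C, 600 MHz cryoprobe. T1ρ spectra at 10 and 200 ms spin-lock, 128 scans each. Ratio is the 200 ms over 10 ms resonance intensity, compared between spin-labelled probe and its reduced form.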

[7] = target: Tyrosine-protein kinase HCK (Homo sapiens, UniProt P08631); assay: Inhibition of Hck; summary of the method: as §1
[8] = target: Protein kinase C alpha type (Homo sapiens, UniProt P17252); assay: Inhibition of PKCalpha; summary of the method: as §1
[9] = target: Protein kinase C beta type (Homo sapiens, UniProt P05771); assay: Inhibition of PKCbeta1
Chain of Protein kinase C beta type (P05771 whole entry): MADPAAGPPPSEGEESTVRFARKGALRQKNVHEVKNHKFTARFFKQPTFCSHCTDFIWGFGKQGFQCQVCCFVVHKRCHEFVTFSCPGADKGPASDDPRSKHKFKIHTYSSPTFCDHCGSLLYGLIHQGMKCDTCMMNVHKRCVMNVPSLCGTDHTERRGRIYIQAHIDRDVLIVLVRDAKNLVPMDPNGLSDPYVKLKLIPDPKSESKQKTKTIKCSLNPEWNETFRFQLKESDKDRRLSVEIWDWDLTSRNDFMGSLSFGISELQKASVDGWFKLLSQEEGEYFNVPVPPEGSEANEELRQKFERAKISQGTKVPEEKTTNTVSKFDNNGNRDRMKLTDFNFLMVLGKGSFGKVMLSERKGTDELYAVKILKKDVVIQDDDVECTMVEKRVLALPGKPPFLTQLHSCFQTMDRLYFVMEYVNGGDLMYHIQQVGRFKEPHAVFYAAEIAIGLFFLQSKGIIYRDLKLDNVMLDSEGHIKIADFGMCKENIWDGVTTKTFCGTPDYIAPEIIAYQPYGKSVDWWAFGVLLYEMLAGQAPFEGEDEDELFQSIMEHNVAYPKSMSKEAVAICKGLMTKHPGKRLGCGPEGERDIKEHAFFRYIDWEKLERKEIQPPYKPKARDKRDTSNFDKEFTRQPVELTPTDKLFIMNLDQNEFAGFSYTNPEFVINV

[10] = target: Platelet-derived growth factor receptor alpha (Homo sapiens, UniProt P16234); assay: Inhibition of PDGFRalpha; summary of the method: as §1
Chain of Platelet-derived growth factor receptor alpha (P16234 whole entry): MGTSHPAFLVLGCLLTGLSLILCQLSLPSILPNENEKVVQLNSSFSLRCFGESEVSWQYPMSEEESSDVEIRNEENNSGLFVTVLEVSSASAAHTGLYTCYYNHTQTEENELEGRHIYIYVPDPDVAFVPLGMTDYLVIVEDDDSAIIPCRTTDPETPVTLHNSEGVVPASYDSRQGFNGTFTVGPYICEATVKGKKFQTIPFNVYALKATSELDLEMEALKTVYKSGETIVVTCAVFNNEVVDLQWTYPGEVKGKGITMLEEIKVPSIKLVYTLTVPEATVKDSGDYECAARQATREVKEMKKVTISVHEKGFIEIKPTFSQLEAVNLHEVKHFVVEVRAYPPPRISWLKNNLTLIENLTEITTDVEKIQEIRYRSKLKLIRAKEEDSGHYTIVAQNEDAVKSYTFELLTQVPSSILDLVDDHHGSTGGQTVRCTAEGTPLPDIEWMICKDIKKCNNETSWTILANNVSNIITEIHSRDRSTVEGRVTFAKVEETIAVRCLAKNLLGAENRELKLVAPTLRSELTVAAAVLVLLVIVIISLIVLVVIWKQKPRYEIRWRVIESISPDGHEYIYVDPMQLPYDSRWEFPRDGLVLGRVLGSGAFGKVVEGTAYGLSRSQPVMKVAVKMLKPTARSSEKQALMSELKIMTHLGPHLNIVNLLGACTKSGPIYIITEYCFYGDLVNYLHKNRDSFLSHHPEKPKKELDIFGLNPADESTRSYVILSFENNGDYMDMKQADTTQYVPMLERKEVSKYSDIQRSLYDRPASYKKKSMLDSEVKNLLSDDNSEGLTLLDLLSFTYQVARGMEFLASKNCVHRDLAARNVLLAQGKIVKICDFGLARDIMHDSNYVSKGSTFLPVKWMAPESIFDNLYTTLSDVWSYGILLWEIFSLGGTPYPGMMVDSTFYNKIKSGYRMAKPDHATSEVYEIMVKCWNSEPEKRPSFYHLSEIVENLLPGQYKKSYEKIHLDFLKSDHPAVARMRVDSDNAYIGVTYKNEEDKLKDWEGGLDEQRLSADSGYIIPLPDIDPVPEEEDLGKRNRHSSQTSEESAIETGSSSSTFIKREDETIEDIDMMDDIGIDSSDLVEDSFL

[11] = target: Tyrosine-protein kinase Fyn (Homo sapiens, UniProt P06241); assay: Inhibition of Fyn; summary of the method: as §1
Chain of Tyrosine-protein kinase Fyn (P06241 whole entry): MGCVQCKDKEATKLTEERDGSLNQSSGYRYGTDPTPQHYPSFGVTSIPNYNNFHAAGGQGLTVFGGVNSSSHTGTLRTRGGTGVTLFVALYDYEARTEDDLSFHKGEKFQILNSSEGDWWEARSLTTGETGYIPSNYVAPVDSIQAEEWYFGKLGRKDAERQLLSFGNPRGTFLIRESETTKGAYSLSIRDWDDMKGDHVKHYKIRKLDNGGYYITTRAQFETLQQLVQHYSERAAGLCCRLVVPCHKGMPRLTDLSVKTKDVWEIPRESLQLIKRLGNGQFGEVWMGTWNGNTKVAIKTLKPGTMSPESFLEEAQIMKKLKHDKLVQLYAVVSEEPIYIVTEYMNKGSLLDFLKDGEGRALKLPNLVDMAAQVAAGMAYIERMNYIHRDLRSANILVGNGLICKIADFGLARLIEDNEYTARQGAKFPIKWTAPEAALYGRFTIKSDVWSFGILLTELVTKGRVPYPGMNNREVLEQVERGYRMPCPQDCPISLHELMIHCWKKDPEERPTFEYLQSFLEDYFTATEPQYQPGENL

[12] = target: Vascular endothelial growth factor receptor 2 (Homo sapiens, UniProt P35968); assay: Inhibition of KDR; summary of the method: as §1
[13] = target: Tyrosine-protein kinase Lyn (Homo sapiens, UniProt P07948); assay: Inhibition of Lyn A; summary of the method: as §1
Chain of Tyrosine-protein kinase Lyn (P07948 whole entry): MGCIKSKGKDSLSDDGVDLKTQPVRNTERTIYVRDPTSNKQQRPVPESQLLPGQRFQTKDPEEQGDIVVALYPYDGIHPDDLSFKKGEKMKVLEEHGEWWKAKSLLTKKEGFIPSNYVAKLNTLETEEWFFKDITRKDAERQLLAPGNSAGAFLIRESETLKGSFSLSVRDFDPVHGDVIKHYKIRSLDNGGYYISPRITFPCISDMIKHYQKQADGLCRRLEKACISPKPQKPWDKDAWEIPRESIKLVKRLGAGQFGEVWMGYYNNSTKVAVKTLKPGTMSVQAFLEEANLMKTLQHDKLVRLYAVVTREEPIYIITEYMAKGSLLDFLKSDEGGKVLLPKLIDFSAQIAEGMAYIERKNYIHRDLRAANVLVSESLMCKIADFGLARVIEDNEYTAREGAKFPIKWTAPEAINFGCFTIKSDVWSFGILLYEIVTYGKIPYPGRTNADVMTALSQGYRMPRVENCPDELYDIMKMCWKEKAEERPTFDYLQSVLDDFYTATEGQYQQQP

[14] = target: MAP kinase-activated protein kinase 2 (Homo sapiens, UniProt P49137); assay: Inhibition of MK2
[15] = target: Cyclin-dependent kinase 2/cyclin A (Homo sapiens, UniProt P24941); assay: Inhibition of CDK2/Cyclin A; assay type: protein-complex assay
[16] = target: Casein kinase I isoform gamma-1 (Homo sapiens, UniProt Q9HCP0); assay: Inhibition of CK1gamma1
[17] = Inhibition of PKA
Aurora kinase B = Aurora kinase B (Homo sapiens, UniProt Q96GD4); assay: Inhibition of Aurora B; summary of the method: as §1
[18] = target: Tyrosine-protein kinase ABL1 (Homo sapiens, UniProt P00519); assay: Inhibition of Abl 1; summary of the method: as §1
[19] = target: Mitogen-activated protein kinase 14 (Homo sapiens, UniProt Q16539); assay: Inhibition of p38alpha
Chain of Mitogen-activated protein kinase 14 (Q16539 whole entry): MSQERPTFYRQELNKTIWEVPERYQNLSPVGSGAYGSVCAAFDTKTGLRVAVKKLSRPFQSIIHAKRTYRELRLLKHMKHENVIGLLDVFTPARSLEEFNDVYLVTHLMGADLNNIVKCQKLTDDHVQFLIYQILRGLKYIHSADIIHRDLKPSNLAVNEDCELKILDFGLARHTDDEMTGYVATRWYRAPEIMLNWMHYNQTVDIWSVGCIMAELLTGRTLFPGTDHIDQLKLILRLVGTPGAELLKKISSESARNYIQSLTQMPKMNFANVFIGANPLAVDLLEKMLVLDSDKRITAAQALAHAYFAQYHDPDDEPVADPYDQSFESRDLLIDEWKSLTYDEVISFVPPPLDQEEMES

[20] = target: Ribosomal protein S6 kinase alpha-1 (Homo sapiens, UniProt Q15418); assay: Inhibition of RSK1
[21] = target: Mitogen-activated protein kinase 1 (Homo sapiens, UniProt P28482); assay: Inhibition of ERK2
[22] = target: Cyclin-dependent kinase 1/cyclin B (Homo sapiens, UniProt P06493); assay: Inhibition of CDK1/Cyclin B; assay type: protein-complex assay
[23] = target: T2, Mitogen-activated protein kinase kinase kinase kinase 2 (Homo sapiens, UniProt Q12851); assay: Inhibition of GCK; summary of the method: as §1
T2 sequence (Q12851 whole entry): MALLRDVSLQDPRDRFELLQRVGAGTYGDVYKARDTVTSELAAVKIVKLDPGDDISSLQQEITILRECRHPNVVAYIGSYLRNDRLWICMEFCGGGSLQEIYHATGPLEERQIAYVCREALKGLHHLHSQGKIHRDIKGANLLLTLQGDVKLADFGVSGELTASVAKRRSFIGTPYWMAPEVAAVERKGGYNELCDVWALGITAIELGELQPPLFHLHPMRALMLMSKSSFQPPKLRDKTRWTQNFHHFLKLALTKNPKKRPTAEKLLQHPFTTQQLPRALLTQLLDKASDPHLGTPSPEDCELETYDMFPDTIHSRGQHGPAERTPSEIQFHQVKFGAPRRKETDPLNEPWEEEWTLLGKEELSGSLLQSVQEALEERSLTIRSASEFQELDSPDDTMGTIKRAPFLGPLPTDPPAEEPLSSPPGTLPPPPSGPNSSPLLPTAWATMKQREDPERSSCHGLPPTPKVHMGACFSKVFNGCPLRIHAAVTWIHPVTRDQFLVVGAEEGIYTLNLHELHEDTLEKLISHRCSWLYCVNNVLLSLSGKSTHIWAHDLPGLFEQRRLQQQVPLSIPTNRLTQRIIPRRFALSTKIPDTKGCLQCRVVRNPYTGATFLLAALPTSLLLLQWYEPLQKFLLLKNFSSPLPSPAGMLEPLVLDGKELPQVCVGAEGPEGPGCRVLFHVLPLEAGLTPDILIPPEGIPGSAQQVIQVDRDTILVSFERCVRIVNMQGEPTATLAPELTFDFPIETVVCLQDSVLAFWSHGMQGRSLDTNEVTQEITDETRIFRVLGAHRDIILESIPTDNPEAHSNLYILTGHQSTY

Q: For O=C(Cc1ccc(-c2ccc(OCCN3CCOCC3)cc2)cn1)NCc1ccccc1 [TIRBANIBULIN], which Activity [1] is on record?
A: inactive

Q: What about the Activity [2] of the same compound?
A: Active

Q: What about the IC50 [3] of the same compound?
A: > 20000 nM

Q: What about the IC50 [4] of the same compound?
A: 40000 nM

Q: And the Activity [5]?
A: inactive

Q: And the Activity [6]?
A: Active

Q: With CC1(C)CC(NC(=O)c2cccc(-c3cc4nccc(Nc5cccc(O)c5)n4n3)c2)CC(C)(C)N1[O] as the compound, how does the IC50 [7] read?
A: 16 nM

Q: What about the IC50 [8] of the same compound?
A: 1300 nM

Q: And the IC50 [9]?
A: > 60000 nM

Q: What about the IC50 [10] of the same compound?
A: 38 nM

Q: And the IC50 [11]?
A: 5 nM

Q: And the IC50 [12]?
A: 3.3 nM

Q: What about the Activity [2] of the same compound?
A: Active

Q: What about the IC50 [13] of the same compound?
A: 7 nM

Q: And the IC50 [14]?
A: > 50000 nM

Q: What about the IC50 [15] of the same compound?
A: > 50000 nM

Q: And the IC50 [16]?
A: > 50000 nM

Q: And the IC50 [17]?
A: > 50000 nM

Q: What about the IC50 [3] of the same compound?
A: 5 nM

Q: And the IC50 (Aurora kinase B)?
A: 2900 nM

Q: What about the Activity [5] of the same compound?
A: Active

Q: What about the IC50 [18] of the same compound?
A: 5 nM

Q: And the IC50 [19]?
A: > 50000 nM

Q: What about the IC50 [20] of the same compound?
A: > 50000 nM

Q: And the IC50 [21]?
A: > 50000 nM

Q: And the IC50 [22]?
A: > 50000 nM

Q: And the IC50 [23]?
A: 24 nM

Q: What does the source list for O=C(O)c1ccccc1Nc1ccccc1?
A: Activity [1]: inactive; Activity [2]: Active; Activity [6]: Active
